Test results taken from PMC7335720 (Saudi Pharmaceutical Journal : SPJ, 2020).

Assay: Pharmacokinetic study after single oral dose in rabbits
Format: in vivo
Conditions: male, rabbit, plasma, 2.58 mg/kg
In short: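 Twelve healthy fasted male rabbits (≈1.5 kg), 12 h fast, two groups. Single oral dose suspended in CMC: 2.58 mg/kg parent drug, or 6.45 mg/kg conjugate (2.58 mg/kg drug-equivalent). Water after 1 h. Plasma deproteinised with acetonitrile and filtered, then HPLC-UV at 248 nm (acetonitrile:water 50:50, isocratic, 1 mL/min) against a 1–50 μg/mL standard curve. AUC by linear trapezoidal method.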

SMILES: CC(C(=O)O)c1ccc(-c2ccccc2)c(F)c1 (stereo not shown) [Standard FLB, 2-(3-fluoro-4-phenylphenyl)propionic acid]
- AUC(0-inf): 190 ± 4 µg·h/mL
- Cmax: 37300 ng/mL
- half-life: 4.6 ± 0.19 h
- k el: 4.17e-05 s⁻¹
